According to ChEMBL document CHEMBL3414553, “Novel imidazo[2,1-b]-1,3,4-thiadiazoles as promising antifungal agents against clinical isolate of Cryptococcus neoformans” (2015):
Values after ≈ are worked out from the molar mass of the structure shown.

Columns and labels:
Type in all cases: functional
[1] = test system: Mycobacterium tuberculosis; experiment: Antimicrobial activity against Mycobacterium tuberculosis H37Rv
Method in brief: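 M. tuberculosis H37Rv grown 5 d in 7H9-Tw-OADC with 10-point two-fold serial dilutions from DMSO (final DMSO 2%). Top concentration 200 µM, or 50-fold below the stock for poorly soluble compounds. Controls: medium/DMSO background, 100 µM rifampicin for zero growth, DMSO for maximum growth, plus a rifampicin dose-response. Growth read by OD590 and fluorescence (Ex 560/Em 590).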

Candida albicans [2] = experiment: Antifungal activity against Candida albicans ATCC 90028 after 24 hrs by two-fold broth microdilution method; conditions: ATCC 90028, 24 h
Method in brief: (§1)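 Strains subcultured one day before testing; colonies suspended in sterile water and adjusted to 0.5 McFarland (1.5 × 10^8 cfu/ml). Two-fold dilutions in MHB (medium pH 7.4 ± 0.1), final 200 to 0.39 µg/ml. Incubated 37 ± 1 °C for 24 h, then resazurin (0.4 mg/ml) added for a further 5 h. MIC read by colour: blue = no growth, pink = growth.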

Candida albicans [3] = experiment: Antifungal activity against Candida albicans clinical isolate after 24 hrs by two-fold broth microdilution method; method in brief: as §1
Cryptococcus neoformans [4] = experiment: Antifungal activity against […] ATCC 66031 after 24 hrs by two-fold broth microdilution method; conditions: ATCC 66031, 24 h; method in brief: as §1
Cryptococcus neoformans [5] = experiment: Antifungal activity against […] clinical isolate after 24 hrs by two-fold broth microdilution method; method in brief: as §1
Aspergillus niger = experiment: Antifungal activity against Aspergillus niger ATCC 16404 after 24 hrs by two-fold broth microdilution method; conditions: ATCC 16404, 24 h; method in brief: as §1
Staphylococcus aureus = experiment: Antibacterial activity against Staphylococcus aureus ATCC 25923 after 24 hrs by two-fold broth microdilution method; conditions: ATCC 25923, 24 h; method in brief: as §1
Bacillus subtilis = experiment: Antibacterial activity against Bacillus subtilis ATCC 6051 after 24 hrs by two-fold broth microdilution method; conditions: ATCC 6051, 24 h; method in brief: as §1
Escherichia coli = experiment: Antibacterial activity against Escherichia coli ATCC 35218 after 24 hrs by two-fold broth microdilution method; conditions: ATCC 35218, 24 h; method in brief: as §1
Pseudomonas aeruginosa = experiment: Antibacterial activity against Pseudomonas aeruginosa ATCC 27853 after 24 hrs by two-fold broth microdilution method; conditions: ATCC 27853, 24 h; method in brief: as §1
MCF7 = experiment: Cytotoxicity against human MCF7 cells
MDA-MB-231 = experiment: Cytotoxicity against human MDA-MB-231 cells
MDA-MB-468 = experiment: Cytotoxicity against human MDA-MB-468 cells

Row | SMILES | MIC [1] [µg/mL] | MIC (Candida albicans [2]) [µg/mL] | MIC (Candida albicans [3]) [µg/mL] | MIC (Cryptococcus neoformans [4]) [µg/mL] | MIC (Cryptococcus neoformans [5]) [µg/mL] | MIC (Aspergillus niger) [µg/mL] | MIC (Staphylococcus aureus) [µg/mL] | MIC (Bacillus subtilis) [µg/mL] | MIC (Escherichia coli) [µg/mL] | MIC (Pseudomonas aeruginosa) [µg/mL] | GI50 (MCF7) [µM] | GI50 (MDA-MB-231) [µM] | GI50 (MDA-MB-468) [µM]
1 | O=C(NN=C1CCCCC1)c1ccncc1 | 30 (≈ 138 µM) | – | – | – | – | – | – | – | – | – | – | – | –
2 | Brc1ccc(-c2nc3sc(-c4ccc(I)cc4)nn3c2/C=N/C2CC2)cc1 | – | 25 (≈ 45.5 µM) | 50 (≈ 91 µM) | 100 (≈ 182 µM) | > 200 | 100 (≈ 182 µM) | 200 (≈ 364 µM) | 200 (≈ 364 µM) | 200 (≈ 364 µM) | 50 (≈ 91 µM) | – | – | –
3 | Cc1ccc(C(=O)/C=C/c2c(-c3ccc(Br)cc3)nc3sc(-c4ccccc4Cl)nn23)cc1 | – | 50 (≈ 93.5 µM) | > 200 | 50 (≈ 93.5 µM) | 100 (≈ 187 µM) | > 200 | 200 (≈ 374 µM) | > 200 | > 200 | > 200 | – | – | –
4 | Brc1ccc(-c2nc3sc(-c4ccccc4Br)nn3c2/C=N/C2CC2)cc1 | – | 25 (≈ 49.8 µM) | 50 (≈ 99.6 µM) | 100 (≈ 199 µM) | 200 (≈ 398 µM) | 100 (≈ 199 µM) | 200 (≈ 398 µM) | 200 (≈ 398 µM) | 200 (≈ 398 µM) | 50 (≈ 99.6 µM) | – | – | –
5 | Cc1ccc(C(=O)/C=C/c2c(-c3ccc(Br)cc3)nc3sc(-c4ccccc4Br)nn23)cc1 | – | 200 (≈ 345 µM) | > 200 | 1.56 (≈ 2.69 µM) | 12.5 (≈ 21.6 µM) | > 200 | 100 (≈ 173 µM) | > 200 | > 200 | > 200 | – | – | –
6 | CC1(C)S[C@@H]2[C@H](NC(=O)[C@H](N)c3ccc(O)cc3)C(=O)N2[C@H]1C(=O)O [AMOXICILLIN] | – | – | – | – | – | – | < 0.39 | < 0.39 | < 0.39 | < 0.39 | – | – | –
7 | C[C@@H]1[C@H](O)[C@@H](C)/C=C/C=C/C=C/C=C/C=C/C=C/C=C/[C@H](O[C@@H]2O[C@H](C)[C@@H](O)[C@H](N)[C@@H]2O)C[C@@H]2O[C@](O)(C[C@@H](O)C[C@@H](O)[C@H](O)CC[C@@H](O)C[C@@H](O)CC(=O)O[C@H]1C)C[C@H](O)[C@H]2C(=O)O [AMPHOTERICIN B] | – | 0.25 (≈ 0.271 µM) | 25 (≈ 27.1 µM) | 1 (≈ 1.08 µM) | 1 (≈ 1.08 µM) | 1.95 (≈ 2.11 µM) | – | – | – | – | – | – | –
8 | Clc1ccc(-c2nn3c(/C=N/C4CCCCC4)c(-c4ccc(Br)cc4)nc3s2)cc1 | – | 50 (≈ 100 µM) | 50 (≈ 100 µM) | 100 (≈ 200 µM) | > 200 | 100 (≈ 200 µM) | 200 (≈ 400 µM) | 200 (≈ 400 µM) | 200 (≈ 400 µM) | 50 (≈ 100 µM) | – | – | –
9 | Brc1ccc(-c2nc3sc(-c4ccccc4)nn3c2/C=N/C2CC2)cc1 | – | 25 (≈ 59.1 µM) | 50 (≈ 118 µM) | 100 (≈ 236 µM) | > 200 | 100 (≈ 236 µM) | 200 (≈ 472 µM) | 200 (≈ 472 µM) | 200 (≈ 472 µM) | 50 (≈ 118 µM) | – | – | –
10 | O=C(/C=C/c1c(-c2ccc(Br)cc2)nc2sc(-c3ccccc3Br)nn12)c1ccccc1 | – | 200 (≈ 354 µM) | > 200 | 1.56 (≈ 2.76 µM) | 6.25 (≈ 11.1 µM) | > 200 | 200 (≈ 354 µM) | > 200 | > 200 | > 200 | – | – | –
11 | Brc1ccc(-c2nc3sc(-c4ccccc4Br)nn3c2/C=N/C2CCCCC2)cc1 | – | 50 (≈ 91.9 µM) | 50 (≈ 91.9 µM) | 100 (≈ 184 µM) | 200 (≈ 367 µM) | 50 (≈ 91.9 µM) | 200 (≈ 367 µM) | 200 (≈ 367 µM) | 200 (≈ 367 µM) | 50 (≈ 91.9 µM) | – | – | –
12 | COc1ccc(C(=O)/C=C2\C(=O)Nc3ccc(Cl)cc32)cc1OC | – | – | – | – | – | – | – | – | – | – | 3.95 | 8.54 | 4.76
13 | O=C(/C=C/c1c(-c2ccc(Br)cc2)nc2sc(-c3ccc(Cl)cc3)nn12)c1ccccc1 | – | > 200 | > 200 | 6.25 (≈ 12 µM) | 12.5 (≈ 24 µM) | > 200 | > 200 | > 200 | > 200 | > 200 | – | – | –
14 | Cc1ccc(C(=O)/C=C/c2c(-c3ccc(Br)cc3)nc3sc(-c4ccc(Cl)cc4)nn23)cc1 | – | 50 (≈ 93.5 µM) | > 200 | 3.12 (≈ 5.84 µM) | 6.25 (≈ 11.7 µM) | > 200 | > 200 | > 200 | > 200 | > 200 | – | – | –
15 | Clc1ccccc1-c1nn2c(/C=N/C3CCCCC3)c(-c3ccc(Br)cc3)nc2s1 | – | 12.5 (≈ 25 µM) | 25 (≈ 50 µM) | 100 (≈ 200 µM) | > 200 | 100 (≈ 200 µM) | 200 (≈ 400 µM) | 200 (≈ 400 µM) | 200 (≈ 400 µM) | 50 (≈ 100 µM) | – | – | –
16 | Clc1ccc(-c2nn3c(/C=N/C4CC4)c(-c4ccc(Br)cc4)nc3s2)cc1 | – | 25 (≈ 54.6 µM) | 50 (≈ 109 µM) | 100 (≈ 218 µM) | 200 (≈ 437 µM) | 100 (≈ 218 µM) | 200 (≈ 437 µM) | 200 (≈ 437 µM) | 200 (≈ 437 µM) | 50 (≈ 109 µM) | – | – | –
